# Data published in ChEMBL document CHEMBL1154632, “Synthesis and antimicrobial activity of 7-(2-substituted phenylthiazolidinyl)-benzopyran-2-one derivatives” (2010).
# Active and inactive are the calls of the source. No cut-off for these calls is given here.
# Key:
# Penicillium roqueforti [1] = experiment: Antifungal activity against Penicillium roqueforti NCIM 712 at 100 ug/ml by agar cup plate method; assay type: functional; conditions: for zone of inhibition at 100 µg/mL: read-out: IZ
# In short: (§1)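 Agar cup plate assay. Strains were obtained from NCL Pune, India, and test compounds were dissolved in DMF. Values are reported as mean (SEM).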
# Delftia acidovorans [2] = experiment: Antibacterial activity against Pseudomonas desmolytica NCIM 2028 at 100 ug/ml by agar cup plate method; assay type: functional; conditions: for zone of inhibition at 100 µg/mL: read-out: IZ; in short: as §1
# Escherichia coli [3] = experiment: Antibacterial activity against Escherichia coli NCIM 2666 at 100 ug/ml by agar cup plate method; assay type: functional; conditions: for zone of inhibition at 100 µg/mL: read-out: IZ; in short: as §1
# Aspergillus niger [4] = experiment: Antifungal activity against Aspergillus niger NCIM 813 at 100 ug/ml by agar cup plate method; assay type: functional; conditions: for zone of inhibition at 100 µg/mL: read-out: IZ; in short: as §1
# Aspergillus niger [5] = experiment: Antifungal activity against Aspergillus niger NCIM 813 at 50 ug/ml by agar cup plate method; assay type: functional; conditions: read-out: IZ; in short: as §1
# Penicillium roqueforti [6] = experiment: Antifungal activity against Penicillium roqueforti NCIM 712 at 50 ug/ml by agar cup plate method; assay type: functional; conditions: read-out: IZ; in short: as §1
# Staphylococcus aureus [7] = experiment: Antibacterial activity against Staphylococcus aureus NCIM 2602 at 100 ug/ml by agar cup plate method; conditions: read-out: IZ
# Bacillus subtilis [8] = experiment: Antibacterial activity against Bacillus subtilis NCIM 2613 at 100 ug/ml by agar cup plate method; conditions: read-out: IZ
# Staphylococcus aureus [9] = experiment: microbe, parasite or virus in culture; conditions: Bacillus subtilis, NCIM 2613, read-out: IZ
# Escherichia coli [10] = experiment: microbe, parasite or virus in culture; conditions: NCIM 2666, read-out: IZ
# Bacillus subtilis [11] = experiment: microbe, parasite or virus in culture; conditions: Staphylococcus aureus, NCIM 2602, read-out: IZ
# Delftia acidovorans [12] = experiment: Antibacterial activity against Pseudomonas desmolytica NCIM 2028 at 50 ug/ml by agar cup plate method; assay type: functional; conditions: read-out: IZ; in short: as §1
smiles,measurement,setting,value
Cc1cc(=O)oc2cc(N3C(=O)CSC3c3ccco3)ccc12 (centres undefined),zone of inhibition at 100 µg/mL,Penicillium roqueforti [1],5 mm
same,zone of inhibition at 100 µg/mL,Delftia acidovorans [2],6 mm
same,zone of inhibition at 100 µg/mL,Escherichia coli [3],13 mm
same,inhibition zone (IZ),Aspergillus niger [4],inactive
COC1=CC(=O)C[C@@H](C)[C@]12Oc1c(Cl)c(OC)cc(OC)c1C2=O [GRISEOFULVIN],zone of inhibition at 50 µg/mL,Aspergillus niger [5],17 mm
same,zone of inhibition at 50 µg/mL,Penicillium roqueforti [6],2 mm
Cc1ccc(/C=N/c2ccc3c(C)cc(=O)oc3c2)cc1,zone of inhibition at 100 µg/mL,Staphylococcus aureus [7],7 mm
same,zone of inhibition at 100 µg/mL,Penicillium roqueforti [1],7 mm
same,zone of inhibition at 100 µg/mL,Delftia acidovorans [2],11 mm
same,zone of inhibition at 100 µg/mL,Escherichia coli [3],10 mm
same,zone of inhibition at 100 µg/mL,Aspergillus niger [4],3 mm
same,zone of inhibition at 100 µg/mL,Bacillus subtilis [8],9 mm
Cc1cc(=O)oc2cc(N3C(=O)CSC3c3ccccc3O)ccc12 (centres undefined),zone of inhibition at 100 µg/mL,Staphylococcus aureus [7],4 mm
same,zone of inhibition at 100 µg/mL,Penicillium roqueforti [1],11 mm
same,inhibition zone (IZ),Delftia acidovorans [2],inactive
same,inhibition zone (IZ),Escherichia coli [3],inactive
same,zone of inhibition at 100 µg/mL,Aspergillus niger [4],7 mm
same,zone of inhibition at 100 µg/mL,Bacillus subtilis [8],8 mm
Cc1cc(=O)oc2cc(/N=C/c3ccc(F)cc3)ccc12,zone of inhibition at 100 µg/mL,Staphylococcus aureus [7],16 mm
same,zone of inhibition at 100 µg/mL,Penicillium roqueforti [1],5 mm
same,zone of inhibition at 100 µg/mL,Delftia acidovorans [2],12 mm
same,zone of inhibition at 100 µg/mL,Escherichia coli [3],14 mm
same,inhibition zone (IZ),Aspergillus niger [4],inactive
same,zone of inhibition at 100 µg/mL,Bacillus subtilis [8],17 mm
Cc1cc(=O)oc2cc(/N=C/c3ccc(Cl)cc3Cl)ccc12,zone of inhibition at 100 µg/mL,Staphylococcus aureus [7],5 mm
same,zone of inhibition at 100 µg/mL,Penicillium roqueforti [1],9 mm
same,zone of inhibition at 100 µg/mL,Delftia acidovorans [2],13 mm
same,zone of inhibition at 100 µg/mL,Escherichia coli [3],14 mm
same,zone of inhibition at 100 µg/mL,Aspergillus niger [4],7 mm
same,zone of inhibition at 100 µg/mL,Bacillus subtilis [8],12 mm
Cc1cc(=O)oc2cc(/N=C/c3ccc(O)cc3)ccc12,zone of inhibition at 100 µg/mL,Staphylococcus aureus [7],4 mm
same,zone of inhibition at 100 µg/mL,Penicillium roqueforti [1],8 mm
same,inhibition zone (IZ),Delftia acidovorans [2],inactive
same,inhibition zone (IZ),Escherichia coli [3],inactive
same,zone of inhibition at 100 µg/mL,Aspergillus niger [4],6 mm
same,zone of inhibition at 100 µg/mL,Bacillus subtilis [8],10 mm
Cc1cc(=O)oc2cc(N3C(=O)CSC3c3ccc(F)cc3)ccc12 (centres undefined),zone of inhibition at 100 µg/mL,Staphylococcus aureus [7],20 mm
same,zone of inhibition at 100 µg/mL,Penicillium roqueforti [1],19 mm
same,zone of inhibition at 100 µg/mL,Delftia acidovorans [2],13 mm
same,zone of inhibition at 100 µg/mL,Escherichia coli [3],18 mm
same,zone of inhibition at 100 µg/mL,Aspergillus niger [4],13 mm
same,zone of inhibition at 100 µg/mL,Bacillus subtilis [8],28 mm
COc1cccc(/C=N/c2ccc3c(C)cc(=O)oc3c2)c1,zone of inhibition at 100 µg/mL,Staphylococcus aureus [7],9 mm
same,zone of inhibition at 100 µg/mL,Penicillium roqueforti [1],13 mm
same,zone of inhibition at 100 µg/mL,Delftia acidovorans [2],8 mm
same,zone of inhibition at 100 µg/mL,Escherichia coli [3],11 mm
same,zone of inhibition at 100 µg/mL,Aspergillus niger [4],11 mm
same,zone of inhibition at 100 µg/mL,Bacillus subtilis [8],13 mm
Cc1cc(=O)oc2cc(/N=C/c3ccc(N(C)C)cc3)ccc12,zone of inhibition at 100 µg/mL,Staphylococcus aureus [7],6 mm
same,inhibition zone (IZ),Penicillium roqueforti [1],inactive
same,zone of inhibition at 100 µg/mL,Delftia acidovorans [2],8 mm
same,zone of inhibition at 100 µg/mL,Escherichia coli [3],8 mm
same,inhibition zone (IZ),Aspergillus niger [4],inactive
same,zone of inhibition at 100 µg/mL,Bacillus subtilis [8],14 mm
Cc1cc(=O)oc2cc(/N=C/c3ccco3)ccc12,zone of inhibition at 100 µg/mL,Penicillium roqueforti [1],6 mm
same,zone of inhibition at 100 µg/mL,Delftia acidovorans [2],7 mm
same,zone of inhibition at 100 µg/mL,Escherichia coli [3],12 mm
same,inhibition zone (IZ),Aspergillus niger [4],inactive
Cc1cc(=O)oc2cc(N3C(=O)CSC3c3ccccc3)ccc12 (centres undefined),zone of inhibition at 100 µg/mL,Staphylococcus aureus [7],12 mm
same,zone of inhibition at 100 µg/mL,Penicillium roqueforti [1],13 mm
same,zone of inhibition at 100 µg/mL,Delftia acidovorans [2],14 mm
same,zone of inhibition at 100 µg/mL,Escherichia coli [3],2 mm
same,zone of inhibition at 100 µg/mL,Aspergillus niger [4],8 mm
same,zone of inhibition at 100 µg/mL,Bacillus subtilis [8],19 mm
O=C(O)c1cn(C2CC2)c2cc(N3CCNCC3)c(F)cc2c1=O [CIPROFLOXACIN],zone of inhibition at 50 µg/mL,Staphylococcus aureus [9],18 mm
same,zone of inhibition at 50 µg/mL,Escherichia coli [10],30 mm
same,zone of inhibition at 50 µg/mL,Bacillus subtilis [11],25 mm
same,zone of inhibition at 50 µg/mL,Delftia acidovorans [12],18 mm
Cc1cc(=O)oc2cc(N3C(=O)CSC3c3ccc(Cl)cc3Cl)ccc12 (centres undefined),zone of inhibition at 100 µg/mL,Staphylococcus aureus [7],7 mm
same,zone of inhibition at 100 µg/mL,Penicillium roqueforti [1],8 mm
same,zone of inhibition at 100 µg/mL,Delftia acidovorans [2],11 mm
same,zone of inhibition at 100 µg/mL,Escherichia coli [3],15 mm
same,zone of inhibition at 100 µg/mL,Aspergillus niger [4],6 mm
same,zone of inhibition at 100 µg/mL,Bacillus subtilis [8],10 mm
Cc1cc(=O)oc2cc(/N=C/c3cccc([N+](=O)[O-])c3)ccc12,zone of inhibition at 100 µg/mL,Staphylococcus aureus [7],15 mm
same,zone of inhibition at 100 µg/mL,Penicillium roqueforti [1],4 mm
same,zone of inhibition at 100 µg/mL,Delftia acidovorans [2],10 mm
same,zone of inhibition at 100 µg/mL,Escherichia coli [3],9 mm
same,inhibition zone (IZ),Aspergillus niger [4],inactive
same,zone of inhibition at 100 µg/mL,Bacillus subtilis [8],20 mm
COc1cccc(C2SCC(=O)N2c2ccc3c(C)cc(=O)oc3c2)c1 (centres undefined),zone of inhibition at 100 µg/mL,Staphylococcus aureus [7],10 mm
same,zone of inhibition at 100 µg/mL,Penicillium roqueforti [1],20 mm
same,zone of inhibition at 100 µg/mL,Delftia acidovorans [2],9 mm
same,zone of inhibition at 100 µg/mL,Escherichia coli [3],12 mm
same,zone of inhibition at 100 µg/mL,Aspergillus niger [4],13 mm
same,zone of inhibition at 100 µg/mL,Bacillus subtilis [8],17 mm
Cc1cc(=O)oc2cc(N3C(=O)CSC3c3ccc(O)cc3)ccc12 (centres undefined),zone of inhibition at 100 µg/mL,Staphylococcus aureus [7],4 mm
same,zone of inhibition at 100 µg/mL,Penicillium roqueforti [1],9 mm
same,inhibition zone (IZ),Delftia acidovorans [2],inactive
same,inhibition zone (IZ),Escherichia coli [3],inactive
same,zone of inhibition at 100 µg/mL,Aspergillus niger [4],5 mm
same,zone of inhibition at 100 µg/mL,Bacillus subtilis [8],9 mm
Cc1cc(=O)oc2cc(/N=C/c3ccccc3)ccc12,zone of inhibition at 100 µg/mL,Staphylococcus aureus [7],11 mm
same,zone of inhibition at 100 µg/mL,Penicillium roqueforti [1],11 mm
same,zone of inhibition at 100 µg/mL,Delftia acidovorans [2],10 mm
same,zone of inhibition at 100 µg/mL,Escherichia coli [3],13 mm
same,zone of inhibition at 100 µg/mL,Aspergillus niger [4],9 mm
same,zone of inhibition at 100 µg/mL,Bacillus subtilis [8],10 mm
Cc1cc(=O)oc2cc(/N=C/c3ccccc3O)ccc12,zone of inhibition at 100 µg/mL,Staphylococcus aureus [7],3 mm
same,zone of inhibition at 100 µg/mL,Penicillium roqueforti [1],10 mm
same,inhibition zone (IZ),Delftia acidovorans [2],inactive
same,inhibition zone (IZ),Escherichia coli [3],inactive
same,zone of inhibition at 100 µg/mL,Aspergillus niger [4],6 mm
same,zone of inhibition at 100 µg/mL,Bacillus subtilis [8],7 mm
Cc1cc(=O)oc2cc(N3C(=O)CSC3c3cccc([N+](=O)[O-])c3)ccc12 (centres undefined),zone of inhibition at 100 µg/mL,Staphylococcus aureus [7],19 mm
same,zone of inhibition at 100 µg/mL,Penicillium roqueforti [1],3 mm
same,zone of inhibition at 100 µg/mL,Delftia acidovorans [2],9 mm
same,zone of inhibition at 100 µg/mL,Escherichia coli [3],10 mm
same,inhibition zone (IZ),Aspergillus niger [4],inactive
same,zone of inhibition at 100 µg/mL,Bacillus subtilis [8],27 mm
COc1ccc(/C=N/c2ccc3c(C)cc(=O)oc3c2)cc1,zone of inhibition at 100 µg/mL,Staphylococcus aureus [7],13 mm
same,zone of inhibition at 100 µg/mL,Penicillium roqueforti [1],14 mm
same,inhibition zone (IZ),Delftia acidovorans [2],inactive
same,zone of inhibition at 100 µg/mL,Escherichia coli [3],7 mm
same,zone of inhibition at 100 µg/mL,Aspergillus niger [4],9 mm
same,zone of inhibition at 100 µg/mL,Bacillus subtilis [8],21 mm
Cc1cc(=O)oc2cc(N3C(=O)CSC3c3ccc(N(C)C)cc3)ccc12 (centres undefined),zone of inhibition at 100 µg/mL,Staphylococcus aureus [7],5 mm
same,inhibition zone (IZ),Penicillium roqueforti [1],inactive
same,zone of inhibition at 100 µg/mL,Delftia acidovorans [2],7 mm
same,zone of inhibition at 100 µg/mL,Escherichia coli [3],10 mm
same,inhibition zone (IZ),Aspergillus niger [4],inactive
same,zone of inhibition at 100 µg/mL,Bacillus subtilis [8],13 mm
Cc1ccc(C2SCC(=O)N2c2ccc3c(C)cc(=O)oc3c2)cc1 (centres undefined),zone of inhibition at 100 µg/mL,Staphylococcus aureus [7],6 mm
same,zone of inhibition at 100 µg/mL,Penicillium roqueforti [1],6 mm
same,zone of inhibition at 100 µg/mL,Delftia acidovorans [2],15 mm
same,zone of inhibition at 100 µg/mL,Escherichia coli [3],20 mm
same,zone of inhibition at 100 µg/mL,Aspergillus niger [4],3 mm
same,zone of inhibition at 100 µg/mL,Bacillus subtilis [8],8 mm
COc1ccc(C2SCC(=O)N2c2ccc3c(C)cc(=O)oc3c2)cc1 (centres undefined),zone of inhibition at 100 µg/mL,Staphylococcus aureus [7],16 mm
same,zone of inhibition at 100 µg/mL,Penicillium roqueforti [1],17 mm
same,inhibition zone (IZ),Delftia acidovorans [2],inactive
same,zone of inhibition at 100 µg/mL,Escherichia coli [3],8 mm
same,zone of inhibition at 100 µg/mL,Aspergillus niger [4],11 mm
same,zone of inhibition at 100 µg/mL,Bacillus subtilis [8],21 mm
